Measurements from PMC2740628 (Colloids and surfaces. B, Biointerfaces, 2009).
Read-outs that look alike come from different tables or passages of the source.

Legend:
[1] = test system: Rabbit red blood cells; test: Haemolytic activity test; assay type: cell-based; conditions: for EC50: 2 h, 37 °C; for Haemolytic activity (in words): 7 μM to 3.3 mM
Summary of the method: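 Rabbit erythrocytes (2% in PBS) were tested in PBS alone or in PBS with 20% fetal bovine serum. Compounds were dissolved in DMSO, then PBS (DMSO at most 5% final) and tested from 7 μM to 3.3 mM. After 2 h at 37 °C, cells were pelleted at 700g for 10 min. Released haemoglobin was read at 540 nm. The value reported is the lowest concentration giving 50% haemolysis.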

[2] = test system: B16F10 mouse melanoma cell line; test: MTT-based cytotoxicity test; assay type: cell-based; conditions: for EC50: read-out: Cytotoxicity EC50, B16F10, 24 h exposure, MTT, range 1 μM to 250 μM; for Cytotoxicity (in words): B16F10, 24 h, 1 μM to 250 μM
Summary of the method: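 B16F10 cells were grown in D-MEM with 10% FCS, antibiotics and glutamine at 37 °C, 5% CO2. Cells were seeded at 2.5–3.0 × 10^4/mL and grown for 16–24 h. Compounds were added from DMSO/PBS (DMSO below 1% final) at 1–250 μM for 24 h, with octylthioglucoside as positive control. MTT was applied for 3 h, formazan was dissolved with SDS (pH 5.5) and read at 540 nm the next day. EC50 came from dose-response curves, run in triplicate.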

[3] = DPH steady-state fluorescence anisotropy, membrane partitioning; assay type: physicochemical; conditions: for Membrane partition coefficient K (DPPC bilayers / aqueous phase): calculated with equation 2 from the depression of Tm, surfactant 0-20 μM; for Effect on phase transition temperature Tm of DPPC (in words): surfactant 0 to 20 μM, DPH-labelled DPPC vesicles
Summary of the method: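 DPPC large unilamellar vesicles were made with DPH at a lipid:DPH molar ratio of 500:1 and surfactant at 0–20 μM, mixed in chloroform and dried. They were hydrated in water above 50 °C for 1 h and extruded 15 times at 50 °C. Anisotropy was read at λex 350/λem 452 nm while cooling from 50 °C to 20 °C at 0.2 °C/min. Tm was taken from anisotropy-temperature plots and K from the Tm shift (ΔHm 31.38 kJ·mol-1). Run in triplicate.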

[4] = test system: human erythrocytes; conditions: cited from earlier work
[5] = test system: B16 melanoma cell line; conditions: 48 h exposure; cited from earlier work
[6] = test system: B16F10 cells; conditions: cited from earlier work
[7] = test system: Rabbit red blood cells; conditions: at 3.3 mM (highest concentration), data reported previously ref 15; cited from earlier work
[8] = read-out: Haemolytic activity EC50 20 % serum, rabbit red blood cells, PBS containing 20% fetal bovine serum
[9] = read-out: Haemolytic activity EC50 without serum, rabbit red blood cells 2% in PBS, without serum
[10] = at 3.3 mM (highest concentration), without serum

| SMILES | EC50 [1, 8] | EC50 [1, 9] | EC50 [2] | further results |
| --- | --- | --- | --- | --- |
| CCCCCCCO[C@@H]1O[C@H](CO)[C@H](O)[C@H](O)[C@H]1O [β-15a] | > 3300 µM | > 3300 µM | > 250 µM | – |
| CCCCCCCCCCCCCCCCO[C@@H]1O[C@H](CO)[C@H](O)[C@H](O)[C@H]1O [β-15b, hexadecyl β-D-galactopyranoside] | > 3300 µM | > 3300 µM | > 250 µM | Haemolysis, percentage in parentheses after >3.3 mM, without serum [1, 10]: 40%; Membrane partition coefficient K (DPPC bilayers / aqueous phase) [3]: 5.15×10^5; Effect on phase transition temperature Tm of DPPC (in words) [3]: linear decrease in Tm up to a surfactant concentration of 7 μM and an approximately constant Tm at concentrations ≥ 10 μM |
| CCCCCCCCCCCCO[C@@H]1O[C@H](CO)[C@@H](O[C@H]2O[C@H](CO)[C@@H](O)[C@H](O)[C@H]2O)[C@H](O)[C@H]1O [C12 maltopyranoside] | – | – | – | Lowest concentration causing lysis of human erythrocytes [4]: 58 µM |
| CCCCCCCCS[C@@H]1O[C@H](CO)[C@@H](O)[C@H](O)[C@H]1O [OTG, Octylthioglucoside, reference compound] | 3000 µM | 500 µM | > 250 µM | – |
| CCCCCCCCCCCCCCO[C@H]1O[C@H](CO)[C@@H](O)[C@H](O)[C@H]1O [α-13b] | > 3300 µM | 2500 µM | 53 µM | Haemolysis, percentage in parentheses after >3.3 mM, 20 % serum ([1]; at 3.3 mM (highest concentration), 20 % serum): 30% |
| CCCCCCCCCCCCCCCCO[C@@H]1O[C@H](CO)[C@@H](O)[C@H](O)[C@H]1O [β-13d, hexadecyl β-D-glucopyranoside] | – | – | – | Membrane partition coefficient K (DPPC bilayers / aqueous phase) [3]: 2.78×10^5; Effect on phase transition temperature Tm of DPPC (in words) [3]: decreased linearly over the entire concentration range investigated |
| CCCCCCCCCCCCCCCCCCCO[C@H]1O[C@H](CO)[C@@H](O)[C@H](O)[C@H]1O [α-13g, nonadecyl α-D-glucopyranoside] | > 3300 µM | > 3300 µM | > 250 µM | Haemolytic activity (in words) ([1]; rabbit red blood cells): not haemolytic; Cytotoxicity (in words) [2]: did not show a cytotoxic effect |
| CCCCCCCO[C@@H]1O[C@H](CO)[C@@H](O)[C@H](O)[C@H]1O [β-13a, Heptyl-β-D-glucopyranoside] | > 3300 µM | > 3300 µM | > 250 µM | Haemolytic activity (in words) ([1]; rabbit red blood cells): essentially nonhaemolytic; Cytotoxicity (in words) [2]: insignificant; Membrane partition coefficient K (DPPC bilayers / aqueous phase) [3]: 4.61×10^4; Effect on phase transition temperature Tm of DPPC (in words) [3]: decreased the phase transition temperature of DPPC only slightly |
| OCC1OC(OCCC(F)(F)C(F)(F)C(F)(F)C(F)(F)C(F)(F)C(F)(F)C(F)(F)C(F)(F)C(F)(F)C(F)(F)F)C(O)C(O)C1O [corresponding β-D-galactopyranoside] | – | – | – | Toxicity at 50 μM (in words) [5]: displayed some toxicity |
| CCCCCCCCCCCCCCCCCO[C@@H]1O[C@H](CO)[C@@H](O)[C@H](O)[C@H]1O [β-13e] | – | – | – | Apoptosis (in words) [6]: induced apoptosis; Haemolysis, percentage in parentheses after >3.3 mM, 20 % serum [7]: 5% |
| CCCCCCCCCCCCCCCCO[C@H]1O[C@H](CO)[C@@H](O)[C@H](O)[C@H]1O [α-13d] | > 3300 µM | > 3300 µM | 70 µM | Haemolysis, percentage in parentheses after >3.3 mM, without serum [1, 10]: 20% |
| OC[C@H]1O[C@@H](OCCC(F)(F)C(F)(F)C(F)(F)C(F)(F)C(F)(F)C(F)(F)C(F)(F)C(F)(F)C(F)(F)C(F)(F)F)[C@H](O)[C@@H](O)[C@@H]1O [3,3,4,4,5,5,6,6,7,7,8,8,9,9,10,10,11,11,12,12,12-heneicosafluoro-dodecyl-β-D-glucopyranoside] | – | – | – | Toxicity at 50 μM (in words) [5]: nontoxic |
| CCCCCCCCCCCCCCCCO[C@@H]1O[C@H](CO)[C@@H](O[C@H]2O[C@H](CO)[C@@H](O)[C@H](O)[C@H]2O)[C@H](O)[C@H]1O [β-17b] | 150 µM | 30 µM | 67 µM | Haemolytic activity (in words) ([1]; rabbit red blood cells): most haemolytic compound under investigation |
| CCCCCCCCCCCCCCCCCO[C@H]1O[C@H](CO)[C@@H](O)[C@H](O)[C@H]1O [α-13e] | > 3300 µM | > 3300 µM | 37 µM | Haemolysis, percentage in parentheses after >3.3 mM, without serum [1, 10]: 25% |
